Screening results as filed in PubChem.
The list is not random: actives were taken first. Their share in the collection is about 1.7%.
SUMO1 PPI mod: modulators of human SUMO1-mediated protein-protein interactions | P63165 | AID 602429 | actives 0.33% (n = 360,000) | inhibition, % at 20 µM | SUMO1 binding to a labelled peptide, TR-FRET, 1 h; in the data active = inhibition above about 37%
Target sequence (P63165 whole entry, looked up): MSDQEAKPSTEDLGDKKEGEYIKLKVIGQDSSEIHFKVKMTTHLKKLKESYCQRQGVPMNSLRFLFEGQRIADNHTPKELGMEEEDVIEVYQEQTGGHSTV
LMPTP inh: LMPTP (human) inhibition; recombinant LMPTP-A, OMFP fluorogenic substrate, fluorescence intensity; inhibition, % at 20 µM; actives 0.22% (n = 360,000); AID 651560;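 active = compounds that cut the enzyme signal by at least half of the control window in the single-dose screen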
Target sequence (P24666 whole entry, looked up): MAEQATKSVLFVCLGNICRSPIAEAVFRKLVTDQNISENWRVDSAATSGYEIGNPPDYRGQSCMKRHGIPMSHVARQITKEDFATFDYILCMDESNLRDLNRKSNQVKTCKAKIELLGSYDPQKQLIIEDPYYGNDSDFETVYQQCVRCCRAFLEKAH
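Test system – LMPTP-A enzyme · Amount – LMPTP-A at 0.625 nM final in the reaction · Buffer or medium – Bis-Tris pH 6.0, DTT, detergent · Reagent – OMFP 400 µM · Doses – single 20 µM dose · Schedule – reaction 50 min, room temperature, dark · Detection – fluorescence intensity of OMFP turnover product · Evaluation – percent inhibition versus substrate-only and uninhibited controls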
STEP block: STEP (human) phosphatase inhibition. P54829. recombinant STEP, OMFP fluorogenic substrate, fluorescence. inhibition, % at 20 µM. actives 0.25% (n = 360,000). AID 588621;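 active = inhibition at 20 µM, scaled per plate between control wells, above about 37%, limit read from the data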
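System: STEP phosphatase, cell-free reaction; Buffer or medium: Bis-Tris pH 6.0 buffer with DTT, detergent; Incubation: 20 min at room temperature, dark; Measured by: fluorescence, 480/540 nm.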
DNMT1 inh: inhibitors of human DNMT1; actives 0.83% (n = 360,000); AID 588458; P26358; inhibition (reported as % activation of signal), % at 10 µM; DNMT1 molecular beacon, Hinp1I cleavage, fluorescence; in the data active = inhibition above about 50%
Scp-1 inhibitor: inhibitors of human Scp-1 phosphatase; Q9GZU7; Recombinant Scp1, phosphopeptide, malachite green phosphate absorbance; AID 493091; inhibition, % at 20 µM; actives 0.88% (n = 340,000);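 active = inhibition above about 50% at 20 µM, limit read from the data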
Target sequence (Q9GZU7 76-261 limits assumed): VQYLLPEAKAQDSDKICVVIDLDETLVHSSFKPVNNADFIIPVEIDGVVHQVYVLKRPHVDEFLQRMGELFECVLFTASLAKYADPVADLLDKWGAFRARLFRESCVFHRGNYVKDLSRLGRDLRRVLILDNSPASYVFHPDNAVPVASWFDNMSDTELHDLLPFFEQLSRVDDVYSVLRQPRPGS
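Times: enzyme reaction 45 min at room temperature, colour 5 min, stabilisation 30 min. Material: SCP-1 catalytic fragment, aa 76-261. Medium: Acidic Tris acetate buffer with magnesium and detergent. Signal: colorimetric free-phosphate detection, absorbance 630 nm. Read-out basis: % inhibition of SCP-1 phosphate liberation. Reagent: Phosphorylated 17-residue peptide substrate.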
DNMT1 interf DR: counter-screen for DNMT1 inhibitors: spectral interference, dose response. shares compounds with DNMT1 inh. molecular beacon fluorescence. IC50, µM. 200 tested, under 10 active. AID 602382; call rule not given here
DNMT1 inh conf: DNMT1 inhibition confirmation, single concentration. shares compounds with DNMT1 inh. DNMT1 molecular beacon HinP1I cleavage, fluorescence. inhibition, % at 10 µM. actives 8% (n = 2,300). AID 602385;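 active = average inhibition of at least 30% in the single-concentration confirmation test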
Beacon interf: shows spectral interference in the DNMT1 beacon assay; shares compounds with DNMT1 inh; DNMT1 molecular beacon spectral interference counterscreen, fluorescence 485/520; activation (fluorescence interference), % at 10 µM; actives 1% (n = 2,300);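 active = activation of at least 30% at 10 µM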;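 note: DNMT1 catalytic domain with a HinP1I cleavage step and a FAM/dabcyl DNA beacon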
A number is an active result; - = inactive; . = no result shown; ! = not confirmed by another sample.

SMILES	SUMO1 PPI mod	LMPTP inh	STEP block	DNMT1 inh	Scp-1 inhibitor	DNMT1 inh conf	Beacon interf	others
C=CCn1c(C)cc(-c2csc(NC(=O)C3CCN(c4ncnc5sc(C)c(C)c45)CC3)n2)c1C	-	-	-	65	-	-	-
O=C(c1ccc([N+](=O)[O-])cc1)N1CCN(C(=O)c2ccco2)CC1	-	-	-	-	-	.	.
Cc1cc(NC(=O)Cc2cccs2)no1	-	55.0	-	111.2	83.6	-	-
COc1ccc(/C=C/C(=O)NC(=S)Nc2ccc(S(=O)(=O)N=C(N)N)cc2)cc1OC	-	-	-	61	-	-	-
COc1ccccc1CNC(=O)COC(=O)c1cc(-c2ccco2)nc2ccccc12	-	-	-	100	83	-	-	DNMT1 interf DR=-
NS(=O)(=O)c1ccc(NC(=O)c2cccc(N3C(=O)c4ccccc4C3=O)c2)cc1	93.6	-	-	54.9	-	-	-
CCCCCC1NC(=O)NC1CCCCCC(=O)O (configuration not stated)	-	-	-	-	-	.	.
O=C1CCCC2=C1C(c1ccco1)Nc1ccc3ccccc3c12 (configuration not stated)	-	-	-	103.2	74.0	50.3	-	DNMT1 interf DR=-
CCN1C(c2ccccc2)=C(c2ccccc2)S/C1=C\C=C1/SC(=S)N(C)C1=O	-	-	-	-	-	.	.
COc1ccc(/C=C(\C#N)c2nc3ccc(C)cc3[nH]2)cc1Oc1ccc(C(F)(F)F)cc1[N+](=O)[O-]	-	-	-	51.7	-	-	-
O=C(NCc1ccccn1)[C@@H]1CCCN1C(=O)[C@@H]1CCCN1C(=O)c1cccc(Cl)c1	-	-	.	.	.	.	.
O=C(CCN1C(=O)/C(=C/c2ccccc2)SC1=S)NC1CCS(=O)(=O)C1 (configuration not stated)	-	-	-	-	-	.	.
O=C(O)CCC(=O)N1N=C(c2c(-c3ccccc3)c3cc(Cl)ccc3[nH]c2=O)CC1c1ccco1 (configuration not stated)	-	-	-	-	-	.	.
O=C1[C@@H]2[C@@H]3C[C@@H]([C@H]4ON=C(c5ccc(OCc6ccccc6)cc5)[C@@H]34)[C@@H]2C(=O)N1c1ccc2c(c1)OCO2	-	-	-	-	-	.	.
O=C(N/N=C/c1ccc([N+](=O)[O-])cc1)c1cccnc1	-	-	-	-	-	.	.
Cc1ccc2oc(-c3ccc(C)c(NC(=S)NC(=O)c4cccs4)c3)nc2c1	-	-	-	51.1	-	-	-
Cc1c(NS(=O)(=O)c2cc(C(=O)OCC(=O)c3ccccc3F)ccc2Cl)c(=O)n(-c2ccccc2)n1C	-	-	-	63.2	.	-	-
O=C1Nc2ccccc2C1(c1ccccc1)c1ccccc1	-	-	-	-	-	.	.
O=C(COC(=O)C1=NNC(=O)CC1)NCCc1ccccc1	-	-	-	-	-	.	.
O=C(NCCCN1CCOCC1)c1ccc(NS(=O)(=O)c2ccccc2)cc1	-	-	-	-	-	.	.
CC1Cc2cc(/C=C3/SC(=S)NC3=O)ccc2O1 (configuration not stated)	-	-	-	-	-	.	.
CCN1CCN(CCC(=O)Nc2ccc(Br)cc2)CC1	-	-	-	-	-	.	.
CCOC(=O)N1CCN(CCC(=O)Nc2ccc(C)c(Br)c2)CC1	-	-	-	-	-	.	.
CCOC(=O)c1c(C)[nH]c(C)c1C(=O)COC(=O)COc1ccc(Cl)c(C)c1	-	-	-	-	-	.	.
CC(C)C(CCNC(=O)CC(Cc1ccccc1)c1ccco1)c1ccco1 (configuration not stated)	-	-	-	60.9	-	-	-
SMILES	SUMO1 PPI mod	LMPTP inh	STEP block	DNMT1 inh	Scp-1 inhibitor	DNMT1 inh conf	Beacon interf	others
CC1(C(=O)NS(=O)(=O)c2cccc(Cl)c2)CCN1C(=O)CCc1cccs1 (configuration not stated)	-	-	-	-	.	.	.
C/C(CC(=O)Nc1ccccc1C#N)=N\NC(=O)c1ccncc1	-	-	-	82	-	-	-
Cc1ccc(CNc2ccc3nnc(-c4ccccc4)n3n2)cc1	-	-	-	74	-	-	-
COc1ccc(CCNC(=O)CCCc2nnc3n(C)c(=O)c4sccc4n23)cc1OC	-	-	-	-	-	.	.
COC(=O)[C@]12CCCCC=C1N(Cc1ccc(Cl)cc1Cl)C(=O)[C@H](CC(=O)NCC1CCCCC1)C2	-	-	.	.	.	.	.
Cc1cc(OCC(=O)Nc2ccc(N3CCCC3)cc2)cc(C)c1Cl	-	-	-	71.3	-	-	-
CC(C)Cn1c(N)c(C(=O)COC(=O)c2cc(-c3ccccc3)nc3ccccc23)c(=O)n(C)c1=O	-	-	-	-	-	.	.
COc1ccc(N2C(=O)NC(NS(=O)(=O)c3ccc(NC(C)=O)cc3)(C(F)(F)F)C2=O)cc1 (configuration not stated)	-	-	-	-	-	.	.
CC(C)(C)c1ccc(CS(=O)(=O)CC(O)CN2CCCC2=O)cc1 (configuration not stated)	-	-	-	-	-	.	.
Cc1cccc(NC(=O)CSc2cc(C)c(C#N)c3nc4ccccc4n23)c1	-	-	-	52.3	-	-	-
COc1ccc(NC(=O)c2ccccc2NC(=O)COc2ccccc2)cc1	-	-	-	55	-	-	-
Cc1cc(N2CCCC2)ccc1NC(=O)COc1ccccc1	-	-	-	63.7	-	-	-
CCNC(=S)N1CCN(Cc2ccccc2)CC1	-	-	-	-	-	.	.
CN(Cc1ccccc1)C(=O)c1ccc(NC(=O)Cc2ccc(NC(=O)C3CCCN(C(=O)CCc4ccccc4)C3)cc2)cc1 (configuration not stated)	-	-	-	-	-	.	.
COc1ccccc1NC(=O)CN1C(=O)COc2ccc(C)cc21	-	-	-	-	-	.	.
COc1ccc(N(C(=O)Cn2nnc(-c3ccc(Cl)cc3)n2)C(C(=O)NCC2CCCO2)c2ccc(C)cc2)cc1 (configuration not stated)	-	-	-	55	-	-	-
Cc1ccc2c(c1)C(c1ccccc1)C(=O)O2 (configuration not stated)	-	-	-	-	-	.	.
CN(C)CCN(C(=O)/C=C/c1cccs1)c1nc2c(F)cc(F)cc2s1	-	-	-	58.0	-	-	-
COc1ncc(C2=CC(=O)CC(C)(C)C2)cn1	-	-	-	-	-	.	.
Cc1ccc(C)c(Cn2nnc3c(=O)[nH]c(C(=O)NCc4ccco4)nc32)c1	-	-	-	52.0	-	-	-
CC(=O)N(CN1C(=O)c2ccccc2C1=O)c1ccc2c(c1)oc1ccccc12	-	-	-	79.0	-	-	-
